Test results from ChEMBL document CHEMBL2390884, “Design, synthesis and antiproliferative activity studies of novel 1,2,3-triazole-dithiocarbamate-urea hybrids” (Eur J Med Chem, 2013).
Activity calls are given as the source filed them. No cut-off for these calls is given here.

Experiments:
MGC-803 [1] = test: Cell cycle arrest in human MGC803 cells assessed as accumulation at G0/G1 phase at 0.5 uM after 24 hrs by propidium iodide staining-based flow cytometry; format: functional
Outline: (§1)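 Exponentially growing MGC-803 cells (5×10^5) treated at 0, 0.25, 0.5 or 1.0 µmol/L for 12 or 24 h; cells collected, fixed in ice-cold 70% ethanol, treated with buffer containing RNAse A and 0.1% Triton X-100, stained with PI; DNA content analysed by flow cytometry to give percentages of cells in G1, S and G2/M phases.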

MGC-803 [2] = test: Cell cycle arrest in human MGC803 cells assessed as accumulation at G2/M phase at 1 uM after 12 hrs by propidium iodide staining-based flow cytometry; format: functional; outline: as §1
MGC-803 [3] = test: Induction of apoptosis in human MGC803 cells assessed as necrotic cells at 1 uM after 12 hrs by AnnexinV-FITC/propidium iodide staining-based flow cytometry (reference value: 2.4 %); format: functional
MGC-803 [4] = test: Cell cycle arrest in human MGC803 cells assessed as accumulation at S phase at 0.5 uM after 12 hrs by propidium iodide staining-based flow cytometry; format: functional; outline: as §1
MGC-803 [5] = test: Cell cycle arrest in human MGC803 cells assessed as accumulation at S phase at 1 uM after 24 hrs by propidium iodide staining-based flow cytometry; format: functional; outline: as §1
MGC-803 [6] = test: Cell cycle arrest in human MGC803 cells assessed as reduction in S phase accumulation at 0.25 to 1 uM by propidium iodide staining-based flow cytometry; format: functional; details: TDE = time-dependent effect; outline: as §1
MGC-803 [7] = test: Cell cycle arrest in human MGC803 cells assessed as accumulation at S phase at 1 uM after 12 hrs by propidium iodide staining-based flow cytometry; format: functional; outline: as §1
MGC-803 [8] = test: Cell cycle arrest in human MGC803 cells assessed as accumulation at G0/G1 phase at 1 uM after 12 hrs by propidium iodide staining-based flow cytometry; format: functional; outline: as §1
MGC-803 [9] = test: Cell cycle arrest in human MGC803 cells assessed as accumulation at G0/G1 phase at 0.5 uM after 12 hrs by propidium iodide staining-based flow cytometry; format: functional; outline: as §1
MGC-803 [10] = test: Cell cycle arrest in human MGC803 cells assessed as reduction in G1 phase accumulation at 0.25 to 1 uM by propidium iodide staining-based flow cytometry; format: functional; details: TDE = time-dependent effect; outline: as §1
[11] = Cytotoxicity against human EC9706 cells after 72 hrs by MTT assay; format: functional, cell-based; details: EC9706, 72 h
MGC-803 [12] = test: Cell cycle arrest in human MGC803 cells assessed as accumulation at S phase at 0.25 uM after 12 hrs by propidium iodide staining-based flow cytometry; format: functional; outline: as §1
MGC-803 [13] = test: Cell cycle arrest in human MGC803 cells assessed as accumulation at G2/M phase at 0.25 uM after 12 hrs by propidium iodide staining-based flow cytometry; format: functional; outline: as §1
MGC-803 [14] = test: Cell cycle arrest in human MGC803 cells assessed as reduction in S phase accumulation after 12 to 24 hrs by propidium iodide staining-based flow cytometry; format: functional; outline: as §1
MGC-803 [15] = test: Induction of apoptosis in human MGC803 cells assessed as early apoptotic cells at 1 uM after 12 hrs by AnnexinV-FITC/propidium iodide staining-based flow cytometry (reference value: 2.8 %); format: functional
MGC-803 [16] = test: Induction of apoptosis in human MGC803 cells assessed as late apoptotic cells at 0.5 uM after 12 hrs by AnnexinV-FITC/propidium iodide staining-based flow cytometry (reference value: 3.0 %); format: functional
MGC-803 [17] = test: Induction of apoptosis in human MGC803 cells assessed as viable cells at 0.5 uM after 12 hrs by AnnexinV-FITC/propidium iodide staining-based flow cytometry (reference value: 91.9 %); format: functional; details: MGC-803, 12 h, read-out: Activity
MGC-803 [18] = test: Cell cycle arrest in human MGC803 cells assessed as accumulation at G0/G1 phase at 0.25 uM after 24 hrs by propidium iodide staining-based flow cytometry; format: functional; outline: as §1
MGC-803 [19] = test: Cell cycle arrest in human MGC803 cells assessed as accumulation at G2/M phase at 0.25 to 1 uM by propidium iodide staining-based flow cytometry; format: functional; details: TDE = time-dependent effect; outline: as §1
HEK293 = test: Cytotoxicity against human HEK293 cells up to 70 uM after 72 hrs by MTT assay; format: cell-based; details: hek293, 72 h
Outline: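 HEK293 cells seeded at 5×10^3 per well, grown 24 h at 37°C, then medium replaced with compound-containing medium over a concentration range; 72 h exposure; MTT (5 mg/mL stock) added for 4 h at 37°C, formazan dissolved in DMSO, absorbance read at 570 nm. Triplicate per concentration, experiment repeated three times.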

MGC-803 [20] = test: Cell cycle arrest in human MGC803 cells assessed as accumulation at G0/G1 phase at 0.25 uM after 12 hrs by propidium iodide staining-based flow cytometry; format: functional; outline: as §1
MGC-803 [21] = test: Induction of apoptosis in human MGC803 cells assessed as necrotic cells at 0.5 uM after 12 hrs by AnnexinV-FITC/propidium iodide staining-based flow cytometry (reference value: 2.4 %); format: functional
MGC-803 [22] = test: Induction of apoptosis in human MGC803 cells assessed as necrotic cells at 0.25 uM after 12 hrs by AnnexinV-FITC/propidium iodide staining-based flow cytometry (reference value: 2.4 %); format: functional
MGC-803 [23] = test: Cell cycle arrest in human MGC803 cells assessed as accumulation at S phase at 0.5 uM after 24 hrs by propidium iodide staining-based flow cytometry; format: functional; outline: as §1
MGC-803 [24] = test: Induction of apoptosis in human MGC803 cells at 0.25 to 1 uM after 12 hrs by AnnexinV-FITC/propidium iodide staining-based flow cytometry (reference value: 2.8 %); format: functional
MGC-803 [25] = test: Cell cycle arrest in human MGC803 cells assessed as accumulation at S phase at 0.25 uM after 24 hrs by propidium iodide staining-based flow cytometry; format: functional; outline: as §1
MGC-803 [26] = test: Induction of apoptosis in human MGC803 cells assessed as late apoptotic cells at 1 uM after 12 hrs by AnnexinV-FITC/propidium iodide staining-based flow cytometry (reference value: 3.0 %); format: functional
SMMC-7721 = test: Cytotoxicity against human SMMC7721 cells after 72 hrs by MTT assay; format: functional, cell-based; details: SMMC-7721, 72 h
MGC-803 [27] = test: Induction of apoptosis in human MGC803 cells assessed as early apoptotic cells at 0.25 uM after 12 hrs by AnnexinV-FITC/propidium iodide staining-based flow cytometry (reference value: 2.8 %); format: functional
MGC-803 [28] = test: Induction of apoptosis in human MGC803 cells assessed as nuclear fragmentation at 0.25 to 1 uM after 12 hrs by Hoechst 33258 staining-based fluorescence microscopy; format: functional, cell-based
Outline: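 MGC-803 cells seeded at 8×10^3 cells/well, treated 12 h at 0, 0.25, 0.5 or 1.0 µmol/L; cells collected, fixed, stained 20 min with Hoechst 33258, washed with PBS; nuclear shrinkage, chromatin condensation, intense fluorescence and fragmentation scored by fluorescence microscopy.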

MGC-803 [29] = test: Cell cycle arrest in human MGC803 cells assessed as reduction in G1 phase accumulation after 12 to 24 hrs by propidium iodide staining-based flow cytometry; format: functional; outline: as §1
MGC-803 [30] = test: Induction of apoptosis in human MGC803 cells after 12 hrs by AnnexinV-FITC/propidium iodide staining-based flow cytometry; format: functional, cell-based
MGC-803 [31] = test: Induction of apoptosis in human MGC803 cells assessed as late apoptotic cells at 0.25 uM after 12 hrs by AnnexinV-FITC/propidium iodide staining-based flow cytometry (reference value: 3.0 %); format: functional

In the case of `CC(C)NC(=O)N1CCN(C(=S)SCc2cn(Cc3ccc(F)cc3)nn2)CC1`, the Activity (MGC-803 [1]) is reported as 4.91%, the Activity (MGC-803 [2]) is reported as 68.68% and the Activity (MGC-803 [3]) is reported as 1.2%. For the same compound, the Activity (MGC-803 [4]) was 32.65%, the Activity (MGC-803 [5]) was 15.91% and the Activity (MGC-803 [6]) was “tde”. For the same compound, the Activity (MGC-803 [7]) was 12.65%, the Activity (MGC-803 [8]) was 3.62% and the Activity (MGC-803 [9]) was 22.18%. For the same compound, the Activity (MGC-803 [10]) was “tde”, the IC50 [11] was 12.2 µM and the Activity (MGC-803 [12]) was 40.91%. The Activity (MGC-803 [13]) was 20.84%, the Activity (MGC-803 [14]) was “Dose-dependent effect” and the Activity (MGC-803 [15]) was 31.4%. It also gave an Activity (MGC-803 [16]) of 1.8%, a viability at 0.5 µM (MGC-803 [17]) of 80.1% and an Activity (MGC-803 [18]) of 13.78%. For the same compound, the Activity (MGC-803 [19]) was “tde”, the Activity (HEK293) was “Non-toxic” and the Activity (MGC-803 [20]) was 37.35%. The Activity (MGC-803 [21]) was 0.8%, the Activity (MGC-803 [22]) was 0.5% and the Activity (MGC-803 [23]) was 20.57%. For the same compound, the Activity (MGC-803 [24]) was 31.4%, the Activity (MGC-803 [25]) was 25.21% and the Activity (MGC-803 [26]) was 2.4%. For the same compound, the IC50 (SMMC-7721) was 5.97 µM, the Activity (MGC-803 [27]) was 9.2% and the Activity (MGC-803 [28]) was “Active”. The Activity (MGC-803 [29]) was “Dose-dependent effect”, the Activity (MGC-803 [30]) was “Dose-dependent effect” and the Activity (MGC-803 [31]) was 2.2%.
